Laboratory results from ChEMBL document CHEMBL3120057, “Bioactive limonoids from the leaves of Azaridachta indica (Neem)” (J Nat Prod, 2014).
The source made the active and inactive calls. The rule behind the calls is not given here.

How the values were obtained:
PC-3 [1] = assay: Cytotoxicity against human PC3 cells assessed as growth inhibition at 100 uM after 48 hrs by trypan blue exclusion assay; format: functional, cell-based
Outline: (§1)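 Cells cultured in DMEM with 10% FBS, streptomycin and penicillin at 37 °C under 5% CO2, and plated at 1.2 × 10^5/mL one day before treatment. Single 100 μM exposure for 48 h from DMSO stock diluted in medium. Viability read by MTT at 550 nm, blank-subtracted, as % of DMSO-vehicle control. Random checks by trypan blue exclusion count.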

HeLa [2] = assay: Cytotoxicity against human HeLa cells assessed as growth inhibition at 100 uM after 48 hrs by trypan blue exclusion assay; format: functional, cell-based; outline: as §1
PC-3 [3] = assay: Cytotoxicity against human PC3 cells after 48 hrs; format: functional, cell-based; conditions: PC-3, 48 h
Outline: (§2)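 MTT viability. ATCC cells in DMEM with 10% FBS and penicillin/streptomycin at 37 °C under 5% CO2, plated at 1.2 × 10^5/mL the day before dosing. Exposed 48 h to 20−100 μM (DMSO stocks diluted in medium). Formazan dissolved in DMSO and read at 550 nm. Viability expressed as % of vehicle control, blank-subtracted. Checked by trypan blue count. PEITC as positive control. Mean ± SD, at least three experiments in duplicate.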

HeLa [4] = assay: Cytotoxicity against human HeLa cells after 48 hrs; format: functional, cell-based; outline: as §2
[5] = biological target: Heat shock protein HSP 90-alpha (Homo sapiens, UniProt P07900); assay: Binding affinity to recombinant HSP90-alpha (unknown origin) by surface plasmon resonance analysis

Row | Compound | growth inhibition (GI) (PC-3 [1]) | growth inhibition (GI) (HeLa [2]) | IC50 (PC-3 [3]) | IC50 (HeLa [4]) | Activity [5] | Kd [5]
1 | CC(=O)O[C@@H]1[C@H](O)[C@H]2C(C)(C)C(=O)C=C[C@]2(C)[C@H]2CC[C@]3(C)C(=CC[C@H]3C3=COC(=O)C3O)[C@]12C (relative stereo) | inactive | inactive | – | – | – | –
2 | COc1cc(/C=C/C(=O)OC[C@H]2O[C@@H](OC(C)(C)C(=O)O)[C@H](O)[C@@H](O)[C@@H]2O)cc(OC)c1O | inactive | inactive | – | – | – | –
3 | CC(=O)O[C@@H]1[C@H](O)[C@H]2C(C)(C)C(=O)C=C[C@]2(C)[C@H]2CC[C@]3(C)C(=CC[C@H]3c3ccoc3)[C@]12C [NIMONOL] | Active | Active | 95 µM | 77 µM | – | –
4 | CC(=O)O[C@@H]1[C@H](O)[C@H]2C(C)(C)C(=O)C=C[C@]2(C)[C@H]2CC[C@]3(C)C(=CC[C@H]3[C@@H]3CC(=O)OC3=O)[C@]12C (relative stereo) | Active | Active | > 100 µM | 95 µM | – | –
5 | COC(=O)C[C@H]1[C@]2(C)C3=C(C)[C@H](C4=COC(=O)C4O)C[C@@H]3O[C@@H]2[C@H](O)[C@@H]2[C@]1(C)C(=O)C=C[C@@]2(C)O (stereo partly drawn) | inactive | inactive | – | – | inactive | –
6 | CC(=O)O[C@@H]1[C@H](O)[C@H]2C(C)(C)C(=O)CC[C@]2(C)[C@H]2CC[C@]3(C)C(=CC[C@H]3c3ccoc3)[C@]12C | Active | Active | 90 µM | 74 µM | – | –
7 | COC(=O)C[C@H]1[C@]2(C)C3=C(C)[C@H](C4=CC(=O)OC4O)C[C@@H]3O[C@@H]2[C@H](O)[C@@H]2[C@]1(C)C(=O)C=C[C@@]2(C)O (stereo partly drawn) | inactive | inactive | – | – | inactive | –
8 | COC(=O)[C@H]1OC[C@]23[C@@H]1[C@](C)([C@]14O[C@@]1(C)[C@H]1C[C@@H]4O[C@@H]4OC=C[C@@]41O)[C@H](O)[C@@H]1OC[C@](C(=O)OC)([C@H](O)C[C@@H]2O)[C@H]13 | inactive | inactive | – | – | – | –
9 | CC(=O)O[C@@H]1[C@H](O)[C@H]2C(C)(C)C(=O)CC[C@]2(C)[C@H]2CC[C@]3(C)C(=CC[C@H]3[C@@H]3CC(=O)OC3=O)[C@]12C (relative stereo) | inactive | inactive | – | – | – | –
10 | CC(=O)O[C@@H]1[C@H](O)[C@H]2C(C)(C)C(=O)CC[C@]2(C)[C@H]2CC[C@]3(C)C(=CC[C@H]3C3=COC(=O)C3O)[C@]12C (stereo partly drawn) | inactive | inactive | – | – | – | –
11 | CC(=O)O[C@@H]1C[C@H](OC(=O)C=C(C)C)[C@@]2(C)[C@H]3[C@@H](OC[C@]13C)[C@@H](O)[C@@]1(C)C3=CC[C@@H]([C@@H]4COC(=O)C4)[C@]3(C)CC[C@@H]12 | inactive | inactive | – | – | inactive | –
12 | CC(=O)O[C@H]1C[C@@H](OC(C)=O)[C@@]2(C)CO[C@@H]3[C@@H](O)[C@@]4(C)C5=CC[C@@H](c6ccoc6)[C@]5(C)CC[C@@H]4[C@]1(C)[C@@H]32 | Active | Active | 80 µM | 74 µM | – | 0.049 µM
13 | C/C=C(\C)C(=O)O[C@H]1C[C@@H](O)[C@@]2(C(=O)OC)CO[C@H]3[C@@H](O)[C@@](C)([C@]45O[C@@]4(C)[C@H]4C[C@@H]5O[C@@H]5OC=C[C@@]54O)[C@@H]4[C@@H](C(=O)OC)OC[C@@]14[C@@H]32 | inactive | inactive | – | – | – | –
14 | C/C=C(\C)C(=O)O[C@H]1C[C@@H](O)[C@@]2(C)CO[C@H]3[C@H]4O[C@@H]5C[C@@H](c6ccoc6)C(C)=C5[C@@]4(C)[C@H](CC(=O)OC)[C@]1(C)[C@@H]32 [DESACETYL SALANNIN] | inactive | inactive | – | – | – | 0.033 µM
15 | CC(=O)O[C@@H]1[C@H](O)[C@H]2C(C)(C)C(=O)CC[C@]2(C)[C@H]2CC[C@]3(C)C(=CC[C@H]3[C@H]3COC(=O)C3)[C@]12C | inactive | inactive | – | – | – | –
